Screening results from PubChem BioAssay.
SENP1 inh: human SENP1 catalytic domain inhibitors, primary screen, biochemical, FRET, uHTS; recombinant SENP1 catalytic domain, CyPet-SUMO1-YPet FRET cleavage; inhibition, % at 10 µM; 360,000 compounds, 0.21% hits; AID 624204, 2012;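 active means inhibition at least 30% at 10 µM, raw YFP signal under a set limit, fluorescence ratio 0.5 to 1.5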;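 further: 0% = enzyme with DMSO and 100% = no enzyme wells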
Target sequence (Q9P0U3 419-644 limits assumed): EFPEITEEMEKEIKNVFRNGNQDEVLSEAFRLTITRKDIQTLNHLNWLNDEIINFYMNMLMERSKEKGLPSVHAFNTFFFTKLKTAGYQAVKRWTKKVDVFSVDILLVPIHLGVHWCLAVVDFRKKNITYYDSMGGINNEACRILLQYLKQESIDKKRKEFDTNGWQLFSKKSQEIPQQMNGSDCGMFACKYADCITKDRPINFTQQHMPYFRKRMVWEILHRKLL
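Test system: recombinant human SENP1 catalytic domain, His6-tagged / Medium: pH 8 Tris buffer with EDTA, NaCl, BME, BSA, NP40, catalase / Also added: SUMO1 FRET substrate flanked by Cypet and Ypet, 25 nM / Times: 50 min reaction at room temperature / Signal: FRET, CFP and YFP emission / Control set: no-enzyme low control and enzyme-plus-DMSO high control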
CendR NRP1 mod: modulators of CendR peptide binding to NRP-1, primary screen, biochemical, fluorescence polarization, uHTS; FAM-RPARPAR peptide binding to NRP-1; inhibition, % at 25 µM; 360,000 compounds, 0.85% hits; Neuropilin-1 (Homo sapiens), O14786;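 active means inhibition or corrected inhibition above about 18%, plus a signal ratio from 0.5 to 1.5, limit read from the data, passing the limit was not always enough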
DAGLB inh: DAGLB lipase inhibitors, primary screen, biochemical, fluorescence, HTS; Diacylglycerol lipase-beta (Homo sapiens), Q8NCG7; HEK293T DAGLB membrane lysate, EnzChek fluorogenic substrate; inhibition, % at 5.17 µM; 340,000 compounds, 0.059% hits; in the data active means inhibition above about 34%;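 further: 0% = enzyme with vehicle and 100% = wells lacking enzyme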
beta cell repl: inducers of MIN6 beta-cell proliferation, primary screen, ATP luminescence, uHTS | AID 2380, 2010 | proliferation, % at 10 µM | 330,000 compounds, 0.29% hits | MIN6 cells proliferation, ATPlite luminescence, 48 h; cells starved in 0.2% serum; 100% = growth in 10% serum;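 active means compounds whose signal lies at least 3.5 SD above the mean of all wells on their plate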;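 further: 0% = DMSO-treated cells in low-serum medium and 100% = 10% serum control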
MT1-MMP act inh: blockers of MT1-MMP proenzyme processing, primary screen, HT1080 RFP-PRO-GFP cells, GFP/RFP fluorescence. GFP/RFP ratio fluorescence, overnight; percent of plate control window, DMSO zero. GFP/RFP ratio change, % at 20 µM. Matrix metalloproteinase-14 (Homo sapiens), P50281. 360,000 compounds, 0.061% hits;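 active means GFP/RFP ratio change of at least 30% with cell ATP level not reduced by more than half and red fluorescence within 50% of control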
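Compound: 20 µM single dose, 1% DMSO / System: HT1080 RFP-PRO-GFP cells / Controls: DMSO and RFP-L50D-GFP cell wells / Read-out basis: GFP/RFP fluorescence ratio / Schedule: overnight compound exposure at 37 °C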
Myeloid diff MLP: induction of myeloid progenitor differentiation, primary screen, cell-based, flow cytometry, MLPCN library; 360,000 compounds, 1% hits; AID 624256, 2012; calls only at 10 µM; ER-HoxA9 myeloid progenitors, lysozyme-GFP differentiation;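 active means normalized GFP-positive differentiation at or above the plate's own cutoff, the solvent-only control mean plus 3 SD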;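 further: cells exposed to compound for four days before flow analysis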
Numbers without * were called inactive; i = inactive; nt = not tested or not shown; + = active, no number. Compounds with a hit are over-represented: about 2.4% of the library has one in this group of screens.

SMILES	SENP1 inh	CendR NRP1 mod	DAGLB inh	beta cell repl	MT1-MMP act inh	Myeloid diff MLP
COC(=O)[C@@]12C[C@@H](CC(=O)N3CCSCC3)C(=O)N(Cc3cccc4ccccc34)C1=CCC(C)(C)C2	1.7	15.3	nt	nt	-22.9	i
O=C(O)c1cccc(S(=O)(=O)Nc2ccccc2C(=O)NCCc2ccccc2)c1	2.4	3.0	-0.1	0.7	3.6	+
Oc1ccccc1/C=N/Nc1cccc2cccnc12	-66.5	3.0	1.9	-4.3	4.5	+
CCOC(=O)C1=C(C)C(c2ccccc2O)NC(=O)N1 (stereo unspecified)	-0.9	-4.4	-1.1	3.4	1.9	i
COc1ccc(NC(=O)CN2CCN(c3nc(-c4cccc(OC)c4)cs3)CC2)cc1	-4.6	-4.0	-3.9	-4.2	-0.7	i
O=C(CNC(=O)[C@@H]1Cc2ccccc2CN1)Nc1ccc2c(c1)OCO2	-2.1	3.1	-0.1	-0.2	1.6	+
O=C(Cc1ccc([N+](=O)[O-])cc1)OCc1ccc([N+](=O)[O-])cc1	2.5	-5.0	-1.9	-1.1	4.2	i
Cn1c(=O)c(NC2CCCCC2)c2c3c(cccc31)C(=O)c1ccccc1-2	-27.2	131.6	-271.9	-4.8	-147.5	+
O=C(O)c1[nH]c2ccc([N+](=O)[O-])cc2c1-c1ccccc1	2.0	6.5	4.1	-5.3	-0.1	i
Cc1ccc2sc(N3CCN(C(=O)c4ccc([N+](=O)[O-])o4)CC3)nc2c1C	1.5	2.1	-1.1	-3.0	1.3	i
CS(=O)(=O)c1cnc(-c2ccccc2)nc1Oc1ccc(Cl)cc1	1.9	23.0*	-2.1	-0.1	-2.5	i
Cc1ccc(-n2c(-c3ccc(Cl)cc3)n[nH]c2=S)c(C)c1	0.3	9.7	2.6	-3.0	0.1	+
O=C(Cc1ccc(F)cc1)N1CCC(CC2CC(c3ccc(Cl)cc3)=NO2)(C(=O)NCC2CCCCC2)CC1 (stereo unspecified)	2.4	24.6*	-1.1	-8.8	-11.8	i
O=c1nc2c(O)cccn2c2c1c(=O)[nH]c1ccccc12	-25.7	48.0*	-5.6	nt	-53.4	i
CCCN1CCc2c(sc(NC(=O)c3ccc(S(=O)(=O)N4CCCC4)cc3)c2C(N)=O)C1	-26.8	-52.3	-11.1	-2.4	-39.2	+
O=C(CN1C(=O)CSC1=O)NCc1ccccc1	1.6	26.6*	-2.6	1.6	0.1	i
COc1cc2c(cc1OC)C(=NO)CCCC2	3.7	14.0	1.4	nt	-0.5	i
CCOC(=O)C1=C(COC(=O)c2cccc(Br)c2)NC(=O)NC1C (stereo unspecified)	-1.1	1.4	2.4	-3.2	0.7	i
COc1ccc2[nH]c3c(NCCN4CCCCC4)ncnc3c2c1	-2.0	-0.2	1.0	-1.9	17.8	i
O=C(O)/C=C/C(=O)c1ccc2c(c1)CCc1ccccc1-2	1.1	-87.7	10.9	-8.4	-1.4	i
Cc1ccnn1CCC(=O)N1CCCC(Nc2ccc(C(C)C)cc2)C1 (stereo unspecified)	3.8	-1.6	-2.1	nt	8.3	i
COc1cccc2cc(C(C)N(CCCN3CCOCC3)C(=S)Nc3cccc(C)c3)oc12 (stereo unspecified)	2.8	39.0*	1.0	-3.4	2.8	i
Cc1ccccc1/C=N/Nc1ccnc2cc(Cl)ccc12	-7.7	-1.8	-0.7	nt	-2.4	i
COc1cccc(C(=O)NN2c3ccccc3CCc3ccccc32)c1	0.6	9.5	1.0	nt	6.5	+
CC(NC(=O)COC(=O)CC(c1ccccc1)c1ccccc1)c1ccccc1 (stereo unspecified)	2.2	5.4	-3.0	-3.0	0.6	i
SMILES	SENP1 inh	CendR NRP1 mod	DAGLB inh	beta cell repl	MT1-MMP act inh	Myeloid diff MLP
COCC(=O)NC1CC(C)(C)Cc2c1cnn2-c1ccc(F)cc1 (stereo unspecified)	1.5	0.7	0.3	1.0	1.3	i
COc1ccc(NS(=O)(=O)c2cc(NC(=O)C3CC3)ccc2N2CCCCC2)cc1	-0.4	-17.4	-1.6	-4.2	0.8	+
OCC1OC(c2ccc(O)cc2O)C(O)C1O (stereo unspecified)	-2.3	29.1*	nt	nt	10.4	i
CN1C(=O)[C@H]2[C@@H](/C=C/c3ccccc3)N3C(=O)CN(CC4CC4)C(=O)[C@@]3(C)[C@H]2C1=O	-2.7	3.5	-2.1	-0.3	0.0	i
O[C@@H]1CN(CC2CCCCC2)[C@@H](c2ccc(Cl)cc2)C[C@H]1n1cc(-c2ccc(F)cc2)nn1	0.8	-8.9	-1.5	nt	0.9	i
Cc1ccccc1S(=O)(=O)Cc1ccc(C(=O)NCCN(C)Cc2ccccc2)o1	-0.8	1.8	-2.6	-1.6	nt	+
CC1=C/C(=N\OC(=O)/C=C/c2ccccc2)C(C)=CC1=O	2.8	7.8	2.6	-0.7	1.8	+
CCOc1ccc(Br)cc1S(=O)(=O)Nc1ccc(NC(=O)c2ccccc2F)cc1	2.8	-22.0	1.4	-1.9	4.1	i
COc1ccc(CNc2cc(C)nc3ncnn23)c(OC)c1	-6.8	8.6	-0.9	-5.7	5.5	+
CC1CN(C(=O)c2ccccc2NS(=O)(=O)c2ccc(Cl)cc2)CC(C)O1 (stereo unspecified)	3.4	19.0*	-1.9	-2.1	-6.3	i
COc1ccc(-c2n[nH]c(=S)n2-c2ccc(C)cc2C)cc1	-2.4	-8.6	3.0	-2.6	2.5	i
Cc1ccc([N+](=O)[O-])cc1S(=O)(=O)NCCc1c(C)[nH]c2ccccc12	-0.6	15.9	3.6	0.0	-2.7	i
CC(=O)Nc1sc(C)c(C)c1C(=O)OCC(=O)N(CC(C)C)C1CCS(=O)(=O)C1 (stereo unspecified)	0.2	28.3*	2.6	0.0	-0.7	i
Cc1n[nH]c(=O)n1-c1ccc(C(C)(C)C)cc1	-1.2	21.0*	-0.3	-2.5	-1.2	i
CC(NC(=O)c1ccc([N+](=O)[O-])o1)C12CC3CC(CC(C3)C1)C2 (stereo unspecified)	-3.6	16.9	-2.1	-3.4	-4.2	+
C=C1C(=O)C=C2CN(C(=O)c3ccccc3)[C@@](Cc3ccc(F)cc3)(C(=O)OC)[C@@H]12	-5.3	-31.5	4.5	-8.1	-16.6	+
COc1cccc(CC2(CO)CCCN(Cc3cn[nH]c3-c3ccccc3)C2)c1 (stereo unspecified)	-1.7	-0.9	-1.6	-2.1	-6.8	+
COc1ccccc1C(=O)Nc1ccnn1C1CCN(C/C=C/c2ccc(F)cc2)CC1	-0.9	-0.2	2.9	-5.8	1.1	+
CN(C)S(=O)(=O)c1ccc(NC(=O)CN2CCN(c3ccccn3)CC2)cc1	0.5	7.7	-1.2	1.3	2.3	i
O=C(Cc1cccs1)Nc1cccc(-c2nnc(-c3ccco3)o2)c1	-0.5	-3.6	-0.1	1.1	10.4	i
